In publication PMC2908238 (Journal of neurochemistry, 2010):

How the values were obtained:
[1] = Electron microscopy, morphology of assemblies; format: physicochemical; settings: EM, 10 µM peptide, pH 7.4, 25°C, agitation 200 rpm; for Morphology after 72 h of incubation: 72 h (Aβ40 analogues)
Outline: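 Peptide from HFIP films, dissolved in 60 mM NaOH, diluted with water, sonicated 1 min, adjusted to 10 µM in 20 mM sodium phosphate pH 7.4; incubated 25°C with 200 rpm orbital shaking. Aliquots adsorbed 20 min on glow-discharged carbon-coated Formvar grids, wicked, fixed 2.5% glutaraldehyde 4 min, stained 1% uranyl acetate 3 min, air-dried; transmission EM.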

[2] = 5 µM, 37°C, without agitation, ref Ciccotosto et al. 2004; cited from earlier work
Dynamic light scattering = format: physicochemical; settings: 10 µM peptide, pH 7.4, filtered 20 nm, quiescent incubation
Outline: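 HFIP-treated peptide films dissolved in 60 mM NaOH, diluted with water, sonicated 1 min, then brought to 10 µM in 20 mM sodium phosphate, pH 7.4. Passed through 20-nm filter before first reading; kept at room temperature, no agitation, up to 14 days. 633-nm He-Ne laser, 90° scattering, multitau correlator; size distribution from regularization deconvolution. Representative of two independent experiments.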

Substance | Morphology after 72 h of incubation [1] | Morphology initially and after 72 h of incubation [2] | Morphology after 24 h of incubation ([1]; 24 h (Aβ42 analogues)) | DLS intensity spikes (fibril formation) after 7 days (Dynamic light scattering; 7 days) | Hydrodynamic radius (RH) of particles after 7 days (Dynamic light scattering; DLS, 7 days) | Hydrodynamic radius (RH) of particles after 14 days (Dynamic light scattering; DLS, 14 days)
Aβ40: wild-type amyloid β-protein, 40-residue alloform, synthesized by Fmoc chemistry | did not change |  |  |  |  | 
Aβ42: wild-type amyloid β-protein, 42-residue alloform, synthesized by Fmoc chemistry |  | non-fibrillar morphology | abundant fibrils | no intensity spikes | the same distribution | 100–200 nm
[Val^35]Aβ40: Aβ40 analogue with Met^35 substituted by Val | mixture of oligomers and fibrils |  |  |  |  | 
